Compounds with a hit are over-represented: about 6.4% of the library has one in this group of screens.
HUVEC prolif 384 – blocks proliferation of human endothelial cells | actives 1.1% (n = 86,000) | viability, % at 10 µM (by protocol) | HUVEC proliferation, CellTiter-Glo luminescence, 72 h; stronger effect = lower value;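 active means viability at or below 30%; inactive means viability above 30%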
H69AR inhibit – growth inhibitors of human H69AR lung tumor cells | H69AR lung tumor viability, ATP luminescence, 72 h; stronger effect = lower value | viability, % at 10 µM | actives 6% (n = 85,000) | AID 598;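 active means viability at or below 40%; inactive means viability above 40%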;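 further: multidrug resistant small cell line overexpressing MRP-1 efflux transporter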
Jurkat tox 60K – reduces viability or proliferation of Jurkat cells | actives 1.2% (n = 56,000) | Jurkat E6.1 viability, ATP luminescence, 48 h | inhibition, % at 4 µM;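 active means inhibition above the mean inhibition of all tested compounds plus 3 SD, cut at about 28% in these data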
tolC growth inh – growth inhibitors of E. coli BW25113 tolC mutant; AID 573; OD615; growth inhibition, % at 10 µM (by protocol); actives 2.2% (n = 65,000);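 active means growth inhibition at or above a cutoff equal to the mean over every tested compound plus 3 SD, cut at about 60% in these data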;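 further: growth measured after 20 h incubation at 37 °C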
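Test system: E. coli BW25113 ΔtolC::kan bacteria; incubation: 37 °C, 20 h exposure; medium: LB broth supplemented with 50 µg/mL kanamycin; read-out basis: percent growth inhibition; signal: A615 absorbance measurement; compound: 10 µM final, single dose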
Fibroblast inh – blocks proliferation of human lung fibroblasts; LL 47 human lung fibroblast viability, ATP luminescence; stronger effect = lower value; viability, % at 10 µM; actives 1.1% (n = 85,000);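 active means viability at or below 50% in the single dose screen; inactive means viability above 50%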;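 further: compound exposure lasted 72 h before the ATP readout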
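Times – overnight cell rest, 72 h compound treatment at 37 °C · Test system – human lung fibroblast line LL 47, low passage · Amount – 1,150 cells in each well · Controls – cell-only wells, no compound · Doses – 0.1% DMSO in all compound wells · Measured by – CellTiter-Glo luminescence · Buffer or medium – IMEM plus 15% FBS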
Ecoli WT expand – E. coli BW25113 growth inhibition, expanded screen. OD600 absorbance. growth inhibition, % at 100 µM. actives 0.15% (n = 98,000). AID 710;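 active means growth inhibition above about 50% at one test dose, limit read from the data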;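 further: growth measured after 20 h incubation at 37 °C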
A number is an active result; 0 = inactive; - = no result given.

SMILES	HUVEC prolif 384	H69AR inhibit	Jurkat tox 60K	tolC growth inh	Fibroblast inh	Ecoli WT expand
N#Cc1cccc(NC(=O)CN2NS(=O)(=O)c3ccccc3C2=O)c1	0	0	-	-	0	0
COc1ccc2nc(NC(=O)CSc3nc4cccnc4n3C)sc2c1	0	0	0	0	0	0
Clc1ccc(OCc2nnc(SCCN3CCCCC3)n2Cc2ccco2)cc1	0	15	0	0	0	0
Cc1c(OCc2ccccc2)c(=O)ccn1Cc1ccc(Cl)cc1	0	3.9	-	-	0	0
Cn1c(C(=O)NC2CCCC2)cc2c(=O)n(C)c3ccccc3c21	0	0	0	0	0	0
Cc1cc(=O)[nH]c(SCC(=O)Nc2ccccc2C#N)c1C#N	-	-	-	-	-	0
COC(=O)CP(=O)(c1ccccc1)c1ccccc1	0	0	-	-	0	0
COc1ccc(NC(=O)CSc2nc3ccccc3c(=O)n2CCCN2CCCCC2)c(OC)c1	0	0	-	-	0	0
CNc1nc(-c2ccccn2)nnc1-c1ccccc1	11	0	-	-	13	0
CN(C)c1cccc(C(=O)Nc2cccc(F)c2)c1	0	0	0	0	0	0
Cc1cc(=O)oc2cc(OC(C)C(=O)N3CCOCC3)ccc12 (configuration not stated)	0	0	-	-	0	0
Cc1ccc(-n2c(C)cc(/C=c3/sc4nc5ccccc5n4c3=O)c2C)cc1	0	0	-	-	0	0
CNC(=O)CSc1nnc(-c2ccco2)n1-c1ccc(C)cc1	0	0	-	-	0	-
COc1cccc(N2CCN(c3ncnc4c3cnn4-c3ccc(C)cc3C)CC2)c1	2.2	0	0	0	33	0
COC(=O)c1ccc2c(=O)n(Cc3ccco3)c(SCC(=O)Nc3ccc(C)c(Cl)c3)nc2c1	0	8.1	0	0	12	0
CCCn1nnc(NC(=O)c2cccc(OCC)c2)n1	0	0	0	0	0	0
Cc1cc2nc(NC3=NCN(Cc4ccc5c(c4)OCO5)CN3)nc(C)c2cc1C	0	23	0	0	49	-
Cc1ccc(N(CC(=O)Nc2ccc(S(=O)(=O)N3CCOCC3)cc2)S(C)(=O)=O)cc1C	0	0	-	0	0	0
CC(=O)Oc1c(C)cc(O)c2ccccc12	0	0.5	0	0	0	0
COc1cccc(Cn2c(Oc3cccc(C)c3)nc3c2c(=O)n(C)c(=O)n3C)c1	0	0	0	84	0	0
CCCc1cc(C(N)=O)c(NC(C)=O)s1	0	40	0	0	0	0
N#Cc1c(N2CCCC(O)C2)nc(N)c2c(N)nc3c(c12)CC(=O)N3C12CC3CC(CC(C3)C1)C2 (configuration not stated)	16	3.3	-	-	0	0
CC(=O)c1cccc(NC(=O)C2CCN(S(=O)(=O)c3ccccc3)CC2)c1	0	0	-	-	0	0
Cc1ccc(S(=O)(=O)Nc2cccc(-c3cn4ccsc4n3)c2)cc1	0	30	0	83	0	0
O=C(c1ccc(COc2ccccc2Cl)o1)N1CCCC1	0	0	-	-	0	0
SMILES	HUVEC prolif 384	H69AR inhibit	Jurkat tox 60K	tolC growth inh	Fibroblast inh	Ecoli WT expand
CCCCn1c(CN(C)Cc2ccccc2)nc2c1c(=O)n(C)c(=O)n2C	0	0	35.9	-	0	0
CCC(=O)N1c2ccccc2NC2=C(C(=O)CC(c3ccco3)C2)C1c1ccco1 (configuration not stated)	0	0	-	0	0	0
NC(=O)c1oc2ccc(Cl)cc2c1NC(=O)CN1CCOCC1	0	0	0	-	0	0
Cc1ccc(Cn2c(SCC(C)C)nc3c2c(=O)n(C)c(=O)n3C)cc1	0	0	0	92	0	0
N#CCCS(=O)(=O)c1nnnn1-c1ccccc1	0	0.4	0	0	0	-
COc1cc2c3c(c1)-c1c(sn(-c4cc(OC)ccc4OC)c1=S)C(C)(C)N3C(=O)C2=O	0	3.9	-	-	0	0
O=C1c2ccccc2NC(c2ccco2)N1O (configuration not stated)	0	0	0	0	0	0
COc1ccc(CCn2c(SCC(=O)Nc3cc(C)on3)nc3ccsc3c2=O)cc1OC	0	0	-	0	0	0
C1CCN(c2nc(N3CCCC3)nc(N3CCNCC3)n2)C1	0	6.0	0	0	0	0

Screens (PubChem)
